Changes are numbered by the printed parent chain. Read-outs that look alike come from different tables or passages of the source.
Experiments:
[1] = target: T1, mOtop1 channels co-expressed in HEK293 cells (Mus musculus, UniProt Q80VM9); test: live cell intracellular pH imaging; format: cell-based; details: pH 5.0; mOtop1 transfected cells
T1 sequence (Q80VM9 1-600): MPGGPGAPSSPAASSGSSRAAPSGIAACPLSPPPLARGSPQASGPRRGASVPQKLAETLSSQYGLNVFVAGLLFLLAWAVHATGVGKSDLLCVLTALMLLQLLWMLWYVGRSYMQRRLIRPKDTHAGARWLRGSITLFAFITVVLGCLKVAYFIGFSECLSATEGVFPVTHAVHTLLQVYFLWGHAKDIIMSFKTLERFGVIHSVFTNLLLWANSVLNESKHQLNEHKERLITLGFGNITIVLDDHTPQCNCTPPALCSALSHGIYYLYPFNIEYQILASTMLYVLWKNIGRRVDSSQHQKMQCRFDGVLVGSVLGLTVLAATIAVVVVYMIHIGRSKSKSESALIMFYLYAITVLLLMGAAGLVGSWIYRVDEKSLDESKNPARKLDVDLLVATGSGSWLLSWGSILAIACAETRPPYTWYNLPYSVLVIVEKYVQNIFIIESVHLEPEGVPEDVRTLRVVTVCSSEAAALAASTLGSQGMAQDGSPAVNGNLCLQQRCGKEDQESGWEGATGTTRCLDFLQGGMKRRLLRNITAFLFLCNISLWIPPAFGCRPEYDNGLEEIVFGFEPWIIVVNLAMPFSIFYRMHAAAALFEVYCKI
Method in brief: (§1)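 HEK293 cells were electroporated (180 V, 25 ms) with pHmScarlet-mTurquise2, with or without mOtop1, and imaged 24 h later. Cells sat in pH 7.4 solution (mM: 140 KCl, 10 NaCl, 1 MgCl2, 20 HEPES), then were shifted to pH 8.5 (Tris), 6.0 (MES) or 5.0 (HomoPIPES). Test compound was 10 μM in the stimulus solution, with acetic acid pH 5.0 as positive control. FpHmScarlet/FmTurquise2 ratio read every 2 s.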

[2] = test system: HEK293 cells expressing merely pHmScarlet-mTurquise2; test: live cell intracellular pH imaging; format: cell-based; details: pH 5.0; nontransfected cells
Method in brief: as §1

[3] = test system: Otop1 channel; details: cited from earlier work
[4] = target: T2, mOtop1/R554A (Mus musculus, UniProt Q80VM9, R554A); test: patch-clamp, mOtop1 mutant; format: cell-based; details: 1 mM Zn2+
T2 sequence (Q80VM9 1-600 R554A): T1 sequence (Q80VM9 1-600) with R554A

[5] = target: T3, mouse Otop1 (mOtop1) channels (Mus musculus, UniProt Q80VM9); format: cell-based; details: read-out: IC50, inhibition of mOtop1 currents, n = 5-6
T3 sequence (Q80VM9 1-600): T1 sequence (Q80VM9 1-600)

[6] = test system: mOtop1 channel; details: read-out: EC50, activating Otop1 currents; neutral and acidic conditions; cited from earlier work

With `CC(=O)O` [acetic acid, reference compound] the “pHi change, positive control” value [1] was “triggered dramatical pHi dropdown” and the “pHi change, positive control” value [2] was “triggered dramatical pHi dropdown”.

For `Nc1c(S(=O)(=O)O)cc(Nc2ccc(Nc3nc(Cl)nc(Nc4ccccc4S(=O)(=O)O)n3)c(S(=O)(=O)O)c2)c2c1C(=O)c1ccccc1C2=O` [Cibacron Blue 3G-A], the “action on Otop1” value [3] is listed as “moderate antagonist”.

With `[Zn+2]` [Zn^2+] the “effect on mOtop1/R554A currents” value [4] was “significantly inhibited”, the IC50 ([5]; currents activated by pH 5.5 alone) was 72 ± 9 µM and the IC50 ([5]; currents activated by pH 5.5 with 10 μM MFaN) was 58 ± 13 µM.

For `Cc1ccc(C(C)C)cc1O` [carvacrol], the EC50 [6] is given as about 700 µM.

Reference: paper PMC11865470 (Communications Biology, 2025)
